Measured values as given in ChEMBL document CHEMBL2040757, “New N-arylamino biquinoline derivatives: synthesis, antimicrobial, antituberculosis, and antimalarial evaluation” (Eur J Med Chem, 2012).
In brackets after ≈: the same amount, converted by molar mass.

Experiments:
Bacillus subtilis = assay: Antibacterial activity against Bacillus subtilis MTCC 441 by broth microdilution method; format: functional
Method in brief: (§1)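 Broth microdilution per NCCLS, with serial dilutions in Mueller Hinton broth and DMSO as diluent. Tubes were incubated overnight at 37 °C. MIC was the lowest concentration giving no visible growth, with the control organism's MIC read to verify concentrations. Tubes without growth were subcultured overnight at 37 °C to judge bacteriostatic versus bactericidal action.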

Clostridium tetani = assay: Antibacterial activity against Clostridium tetani MTCC 449 by broth microdilution method; format: functional
Streptococcus pneumoniae = assay: Antibacterial activity against Streptococcus pneumoniae MTCC 1936 by broth microdilution method; format: functional; method in brief: as §1
Escherichia coli = assay: Antibacterial activity against Escherichia coli MTCC 443 by broth microdilution method; format: functional; method in brief: as §1
Salmonella typhi = assay: Antibacterial activity against Salmonella typhi MTCC 98 by broth microdilution method; format: functional, Salmonella enterica subsp. enterica serovar Typhi; details: Salmonella enterica
Vibrio cholerae = assay: Antibacterial activity against Vibrio cholerae MTCC 3906 by broth microdilution method; format: functional
Aspergillus fumigatus = assay: Antifungal activity against Aspergillus fumigatus MTCC 3008 by broth microdilution method; format: functional
Candida albicans = assay: Antifungal activity against Candida albicans MTCC 227 by broth microdilution method; format: functional
[1] = test system: Mycobacterium tuberculosis; assay: Growth inhibition of Mycobacterium tuberculosis H37Rv at 6.25 ug/mL after 12 to 28 days relative to control; format: functional
Plasmodium falciparum = assay: Antimalarial activity against trophozoite stage of chloroquine-sensitive Plasmodium falciparum 3D7 infected in human erythrocytes after 48 hrs; format: functional, organism-based; details: 3D7, 48 h
Method in brief: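 Parasites were kept in continuous culture in A+ human erythrocytes in RPMI with 10% human serum. Sorbitol-synchronized trophozoites at 1–2% parasitaemia and 2.5% haematocrit were exposed to serial dilutions (maximum 1 mg/ml; 0.02% final DMSO) for 48 h at 37 °C. Growth inhibition was measured; chloroquine and quinine served as positive controls. IC50 came from duplicate experiments.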

SMILES | MIC (Bacillus subtilis) [µg/mL] | MIC (Clostridium tetani) [µg/mL] | MIC (Streptococcus pneumoniae) [µg/mL] | MIC (Escherichia coli) [µg/mL] | MIC (Salmonella typhi) [µg/mL] | MIC (Vibrio cholerae) [µg/mL] | MIC (Aspergillus fumigatus) [µg/mL] | MIC (Candida albicans) [µg/mL] | inhibition at 6.25 µg/mL [1] [%] | IC50 (Plasmodium falciparum) [µg/mL]
Cc1ccc2nc(Cl)c(C3C(C#N)=C(N)N(Nc4ccc(Cl)cc4)C4=C3C(=O)CC(C)(C)C4)cc2c1 (stereo not given) | 500 (≈ 964 µM) | 250 (≈ 482 µM) | 250 (≈ 482 µM) | 100 (≈ 193 µM) | 200 (≈ 386 µM) | 200 (≈ 386 µM) | 1000 (≈ 1930 µM) | 500 (≈ 964 µM) | 15 | 0.008 (≈ 0.0154 µM)
COc1ccc2nc(Cl)c(C3C(C#N)=C(N)N(Nc4ccc(Cl)cc4)C4=C3C(=O)CC(C)(C)C4)cc2c1 (stereo not given) | 100 (≈ 187 µM) | 200 (≈ 374 µM) | 100 (≈ 187 µM) | 250 (≈ 468 µM) | 100 (≈ 187 µM) | 100 (≈ 187 µM) | > 1000 | > 1000 | 21 | 0.009 (≈ 0.0168 µM)
COc1ccc2nc(Cl)c(C3C(C#N)=C(N)N(Nc4ccc(C)cc4)C4=C3C(=O)CC(C)(C)C4)cc2c1 (stereo not given) | 200 (≈ 389 µM) | 100 (≈ 195 µM) | 200 (≈ 389 µM) | 150 (≈ 292 µM) | 200 (≈ 389 µM) | 200 (≈ 389 µM) | 500 (≈ 973 µM) | 500 (≈ 973 µM) | 50 | 0.19 (≈ 0.37 µM)
